Results as given in ChEMBL document CHEMBL1146219, “Synthesis and evaluation of novel radioiodinated benzamides for malignant melanoma” (J Med Chem, 2007).

Columns and labels:
Conditions in all cases: in vivo
Kidney [1] = test: Biodistribution in kidney of B16F0 tumor bearing C57BL/6J mouse at 0.37-0.74 MBq, iv after 1 hr in presence of haloperidol; type: ADME, organism-based
In short: (§1)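 Haloperidol blocking in B16F0-bearing C57BL/6J mice: 1 mg/kg haloperidol was given iv 5 min before the iv [¹²³I]benzamide (0.37-0.74 MBq). Groups of n = 5 were killed at 1 or 24 h. Tissues were weighed and γ-counted as in the biodistribution study and compared with untreated controls by one-way ANOVA, with p < 0.01 taken as significant.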

Blood [2] = test: Biodistribution in blood of B16F0 tumor bearing C57BL/6J mouse at 0.37-0.74 MBq, iv after 24 hrs in presence of haloperidol; type: ADME, organism-based
Kidney [3] = test: Biodistribution in kidney of B16F0 tumor bearing C57BL/6J mouse at 0.37-0.74 MBq, iv after 24 hrs in presence of haloperidol; type: ADME, organism-based; in short: as §1
Lung [4] = test: Biodistribution in lung of B16F0 tumor bearing C57BL/6J mouse at 0.37-0.74 MBq, iv after 48 hrs; type: ADME, organism-based
In short: (§2)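 Female C57BL/6J mice (15-18 g) were given B16F0 cells subcutaneously in the left flank (0.1 mL of 3 × 10⁶ viable cells/mL in Ca²⁺/Mg²⁺-free PBS) at 6-7 weeks and used after ten days. [¹²³I]benzamide (0.37-0.74 MBq, 100 µL, saline) was injected via the tail vein. Groups of n = 5 were killed by CO₂ and cervical dislocation. Organs were weighed and γ-counted, and the carcass was counted too.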

Blood [5] = test: Biodistribution in blood of B16F0 tumor bearing C57BL/6J mouse at 0.37-0.74 MBq, iv after 72 hrs; type: ADME, organism-based; in short: as §2
Brain [6] = test: Biodistribution in brain of B16F0 tumor bearing C57BL/6J mouse at 0.37-0.74 MBq, iv after 1 hr in presence of haloperidol; type: ADME, organism-based
[7] = Biodistribution in melanoma of B16F0 tumor bearing C57BL/6J mouse at 0.37-0.74 MBq, iv after 6 hrs; type: ADME, organism-based, B16-F0
In short: (§3)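 Female C57BL/6J mice (15-18 g) carrying s.c. B16F0 flank tumors (0.1 mL of 3 × 10⁶ viable cells per mL in Ca²⁺/Mg²⁺-free PBS, inoculated at 6-7 weeks, used 10 days later). [¹²³I]tracer 0.37-0.74 MBq in saline, 100 µL, tail-vein i.v. Groups of n = 5 killed at 1-72 h. Organs weighed and γ-counted, carcass activity also counted, values as %ID/g.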

Lung [8] = test: Biodistribution in lung of B16F0 tumor bearing C57BL/6J mouse at 0.37-0.74 MBq, iv after 1 hr in presence of haloperidol; type: ADME, organism-based; in short: as §1
[9] = Biodistribution in melanoma of B16F0 tumor bearing C57BL/6J mouse at 0.37-0.74 MBq, iv after 72 hrs; type: ADME, organism-based, B16-F0; in short: as §3
[10] = Biodistribution in melanoma of B16F0 tumor bearing C57BL/6J mouse at 0.37-0.74 MBq, iv after 1 hr; type: ADME, organism-based, B16-F0; in short: as §2
Lung [11] = test: Biodistribution in lung of B16F0 tumor bearing C57BL/6J mouse at 0.37-0.74 MBq, iv after 1 hr; type: ADME, organism-based; in short: as §2
Liver [12] = test: Biodistribution in liver of B16F0 tumor bearing C57BL/6J mouse at 0.37-0.74 MBq, iv after 6 hrs; type: ADME, organism-based; in short: as §2
Brain [13] = test: Biodistribution in brain of B16F0 tumor bearing C57BL/6J mouse at 0.37-0.74 MBq, iv after 1 hr; type: ADME, organism-based; in short: as §2
Liver [14] = test: Biodistribution in liver of B16F0 tumor bearing C57BL/6J mouse at 0.37-0.74 MBq, iv after 24 hrs in presence of haloperidol; type: ADME, organism-based; in short: as §1
Blood [15] = test: Biodistribution in blood of B16F0 tumor bearing C57BL/6J mouse at 0.37-0.74 MBq, iv after 1 hr in presence of haloperidol; type: ADME, organism-based
[16] = Biodistribution in tumor of B16F0 tumor bearing C57BL/6J mouse at 0.37-0.74 MBq, iv after 1 hr in presence of haloperidol; type: ADME, organism-based, B16-F0
In short: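 B16F0 tumor-bearing C57BL/6J mice, groups of n = 5, given haloperidol 1 mg/kg i.v. 5 min before the i.v. [¹²³I]tracer (0.37-0.74 MBq). Killed at 1 or 24 h. Tissues γ-counted as for biodistribution and compared with untreated controls by one-way ANOVA, significance p < 0.01.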

Brain [17] = test: Biodistribution in brain of B16F0 tumor bearing C57BL/6J mouse at 0.37-0.74 MBq, iv after 24 hrs; type: ADME, organism-based; in short: as §2
Brain [18] = test: Biodistribution in brain of B16F0 tumor bearing C57BL/6J mouse at 0.37-0.74 MBq, iv after 3 hrs; type: ADME, organism-based; in short: as §2
Brain [19] = test: Biodistribution in brain of B16F0 tumor bearing C57BL/6J mouse at 0.37-0.74 MBq, iv after 24 hrs in presence of haloperidol; type: ADME, organism-based
Kidney [20] = test: Biodistribution in kidney of B16F0 tumor bearing C57BL/6J mouse at 0.37-0.74 MBq, iv after 6 hrs; type: ADME, organism-based; in short: as §2
Liver [21] = test: Biodistribution in liver of B16F0 tumor bearing C57BL/6J mouse at 0.37-0.74 MBq, iv after 72 hrs; type: ADME, organism-based; in short: as §2
Kidney [22] = test: Biodistribution in kidney of B16F0 tumor bearing C57BL/6J mouse at 0.37-0.74 MBq, iv after 72 hrs; type: ADME, organism-based; in short: as §2
Heart [23] = test: Biodistribution in heart of B16F0 tumor bearing C57BL/6J mouse at 0.37-0.74 MBq, iv after 72 hrs; type: ADME, organism-based; in short: as §2
[24] = Biodistribution in melanoma of B16F0 tumor bearing C57BL/6J mouse at 0.37-0.74 MBq, iv after 3 hrs; type: ADME, organism-based, B16-F0; in short: as §2
Blood [25] = test: Biodistribution in blood of B16F0 tumor bearing C57BL/6J mouse at 0.37-0.74 MBq, iv after 1 hr; type: ADME, organism-based; in short: as §2
Lung [26] = test: Biodistribution in lung of B16F0 tumor bearing C57BL/6J mouse at 0.37-0.74 MBq, iv after 24 hrs; type: ADME, organism-based; in short: as §2
Brain [27] = test: Biodistribution in brain of B16F0 tumor bearing C57BL/6J mouse at 0.37-0.74 MBq, iv after 72 hrs; type: ADME, organism-based; in short: as §2
[28] = Biodistribution in melanoma of B16F0 tumor bearing C57BL/6J mouse at 0.37-0.74 MBq, iv after 48 hrs; type: ADME, organism-based, B16-F0; in short: as §2
Blood [29] = test: Biodistribution in blood of B16F0 tumor bearing C57BL/6J mouse at 0.37-0.74 MBq, iv after 3 hrs; type: ADME, organism-based; in short: as §2
Brain [30] = test: Biodistribution in brain of B16F0 tumor bearing C57BL/6J mouse at 0.37-0.74 MBq, iv after 48 hrs; type: ADME, organism-based; in short: as §2
Lung [31] = test: Biodistribution in lung of B16F0 tumor bearing C57BL/6J mouse at 0.37-0.74 MBq, iv after 3 hrs; type: ADME, organism-based; in short: as §2
Heart [32] = test: Biodistribution in heart of B16F0 tumor bearing C57BL/6J mouse at 0.37-0.74 MBq, iv after 1 hr; type: ADME, organism-based; in short: as §2
Blood [33] = test: Biodistribution in blood of B16F0 tumor bearing C57BL/6J mouse at 0.37-0.74 MBq, iv after 24 hrs; type: ADME, organism-based; in short: as §2

CCCCN(C)CCCCNC(=O)c1cc([123I])c(NC(C)=O)cc1OC
Drug uptake (Kidney [1]): 17.3 % ID/g
Drug uptake (Blood [2]): 0.02 % ID/g
Drug uptake (Kidney [3]): 0.03 % ID/g
Drug uptake (Lung [4]): 0.08 % ID/g
Drug uptake (Blood [5]): 0.05 % ID/g
Drug uptake (Brain [6]): 0.06 % ID/g
Drug uptake [7]: 8.4 % ID/g
Drug uptake (Lung [8]): 1.54 % ID/g
Drug uptake [9]: 2.2 % ID/g
Drug uptake [10]: 5.6 % ID/g
Drug uptake (Lung [11]): 1.9 % ID/g
Drug uptake (Liver [12]): 1.8 % ID/g
Drug uptake (Brain [13]): 0.07 % ID/g
Drug uptake (Liver [14]): 0.3 % ID/g
Drug uptake (Blood [15]): 1.15 % ID/g
Drug uptake [16]: 6.1 % ID/g
Drug uptake (Brain [17]): 0.01 % ID/g
Drug uptake (Brain [18]): 0.04 % ID/g
Drug uptake (Brain [19]): 0.002 % ID/g
Drug uptake (Kidney [20]): 1.2 % ID/g
Drug uptake (Liver [21]): 0.25 % ID/g
Drug uptake (Kidney [22]): 0.1 % ID/g
Drug uptake (Heart [23]): 0.06 % ID/g
Drug uptake [24]: 9.7 % ID/g
Drug uptake (Blood [25]): 1.2 % ID/g
Drug uptake (Lung [26]): 0.1 % ID/g
Drug uptake (Brain [27]): 0.01 % ID/g
Drug uptake [28]: 4.6 % ID/g
Drug uptake (Blood [29]): 0.95 % ID/g
Drug uptake (Brain [30]): 0.01 % ID/g
Drug uptake (Lung [31]): 0.95 % ID/g
Drug uptake (Heart [32]): 0.98 % ID/g
Drug uptake (Blood [33]): 0.11 % ID/g
